Laboratory results from ChEMBL document CHEMBL3588833 (ACS Med Chem Lett, 2015).
The source made the active and inactive calls.

Key:
[1] = target: T1, Sodium channel protein type 10 subunit alpha (Homo sapiens, UniProt Q9Y5Y9); test: Inhibition of human Nav1.8 expressed in HEK293 cells assessed as reduction in blue fluorescent signal by VSP-FRET assay; type: cell-based
Method in brief: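 hNav1.8 stably expressed in an in-house HEK293 line; membrane-potential VSP-FRET read-out; IC50 from at least three tests on three separate assay runs.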

[2] = Solubility of the compound at pH 7.2; type: physicochemical; conditions: buffer
[3] = target: T2, Sodium channel protein type 2 subunit alpha (Homo sapiens, UniProt Q99250); test: Inhibition of human Nav1.2 expressed in SHSY5Y cells assessed as reduction in blue fluorescent signal by VSP-FRET assay; type: cell-based, SH-SY5Y
T2 sequence (Q99250 whole entry): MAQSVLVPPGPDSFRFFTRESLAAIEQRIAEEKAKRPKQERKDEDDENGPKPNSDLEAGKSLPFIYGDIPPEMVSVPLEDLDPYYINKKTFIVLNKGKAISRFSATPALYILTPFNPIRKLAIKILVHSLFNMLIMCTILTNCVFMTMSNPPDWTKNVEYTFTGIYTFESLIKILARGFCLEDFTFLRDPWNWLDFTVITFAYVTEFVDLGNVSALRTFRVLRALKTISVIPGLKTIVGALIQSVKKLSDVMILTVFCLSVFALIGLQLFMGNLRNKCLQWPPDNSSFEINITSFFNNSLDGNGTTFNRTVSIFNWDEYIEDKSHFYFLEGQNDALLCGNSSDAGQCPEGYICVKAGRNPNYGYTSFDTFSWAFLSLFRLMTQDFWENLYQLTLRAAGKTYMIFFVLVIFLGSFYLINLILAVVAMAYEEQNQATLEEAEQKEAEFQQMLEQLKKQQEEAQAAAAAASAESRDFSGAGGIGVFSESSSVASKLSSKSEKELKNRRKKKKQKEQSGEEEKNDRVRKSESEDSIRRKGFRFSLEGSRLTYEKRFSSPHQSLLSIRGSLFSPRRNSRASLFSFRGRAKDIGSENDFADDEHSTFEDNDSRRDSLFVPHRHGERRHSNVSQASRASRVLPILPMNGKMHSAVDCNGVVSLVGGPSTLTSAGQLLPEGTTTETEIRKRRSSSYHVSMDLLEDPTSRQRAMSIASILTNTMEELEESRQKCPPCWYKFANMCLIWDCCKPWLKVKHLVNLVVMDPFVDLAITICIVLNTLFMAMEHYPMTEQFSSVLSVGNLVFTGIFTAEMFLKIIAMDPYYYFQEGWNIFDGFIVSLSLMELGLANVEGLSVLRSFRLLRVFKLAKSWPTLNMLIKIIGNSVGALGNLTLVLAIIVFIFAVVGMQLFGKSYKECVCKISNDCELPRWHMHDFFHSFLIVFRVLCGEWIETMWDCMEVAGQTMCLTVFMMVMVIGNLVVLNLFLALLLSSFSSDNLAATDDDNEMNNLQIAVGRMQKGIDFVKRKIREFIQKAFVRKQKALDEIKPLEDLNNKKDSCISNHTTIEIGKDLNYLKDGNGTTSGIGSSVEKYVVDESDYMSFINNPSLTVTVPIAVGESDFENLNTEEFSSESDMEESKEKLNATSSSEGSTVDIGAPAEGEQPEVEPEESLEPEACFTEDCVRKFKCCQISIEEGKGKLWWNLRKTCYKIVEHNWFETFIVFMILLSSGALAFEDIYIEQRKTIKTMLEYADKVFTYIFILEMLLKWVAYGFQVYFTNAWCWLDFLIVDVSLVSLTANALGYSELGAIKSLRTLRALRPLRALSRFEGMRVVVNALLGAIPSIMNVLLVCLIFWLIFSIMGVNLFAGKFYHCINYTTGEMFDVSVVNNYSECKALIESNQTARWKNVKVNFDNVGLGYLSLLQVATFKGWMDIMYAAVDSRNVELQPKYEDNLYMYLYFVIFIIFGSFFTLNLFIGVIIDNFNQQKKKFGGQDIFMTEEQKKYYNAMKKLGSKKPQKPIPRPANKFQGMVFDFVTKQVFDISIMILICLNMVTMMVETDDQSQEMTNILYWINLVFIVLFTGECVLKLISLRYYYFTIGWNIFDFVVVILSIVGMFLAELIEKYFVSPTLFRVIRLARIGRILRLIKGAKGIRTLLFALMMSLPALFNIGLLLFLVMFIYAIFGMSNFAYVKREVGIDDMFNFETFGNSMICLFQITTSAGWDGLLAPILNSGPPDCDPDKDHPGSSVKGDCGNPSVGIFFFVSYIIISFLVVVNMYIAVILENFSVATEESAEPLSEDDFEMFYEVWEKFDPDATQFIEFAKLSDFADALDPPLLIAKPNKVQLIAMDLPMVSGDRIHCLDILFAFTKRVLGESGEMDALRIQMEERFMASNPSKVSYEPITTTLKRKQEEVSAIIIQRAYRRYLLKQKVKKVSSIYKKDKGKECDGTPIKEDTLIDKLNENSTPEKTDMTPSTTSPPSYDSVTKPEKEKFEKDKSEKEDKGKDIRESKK

[4] = Half life in rat at 2 mg/kg, iv; type: ADME, organism-based; conditions: in vivo
[5] = Half life in rat at 5 mg/kg, po; type: ADME, organism-based; conditions: in vivo
[6] = Tmax in rat at 5 mg/kg, po; type: ADME, organism-based; conditions: in vivo
[7] = Plasma clearance in rat at 2 mg/kg, iv; type: ADME, organism-based
[8] = Plasma clearance in rat at 5 mg/kg, po; type: ADME, organism-based
[9] = Volume of distribution in rat at 2 mg/kg, iv; type: ADME, organism-based; conditions: in vivo
[10] = Oral bioavailability in rat at 5 mg/kg; type: ADME, organism-based; conditions: in vivo
[11] = target: T1, Sodium channel protein type 10 subunit alpha; test: Inhibition of human Nav1.8/beta1 expressed in HEK293 cells by manual patch clamp electrophysiology; type: cell-based
Method in brief: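 Recombinantly expressed human Nav1.8 with β1 subunit, recorded by manual whole-cell patch clamp electrophysiology. Inhibition was measured at the channel's V0.5 of inactivation, and IC50 values were derived from these recordings, with the number of determinations (n) reported per compound.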

[12] = target: Sodium channel protein type 1 subunit alpha (Homo sapiens, UniProt P35498); test: Inhibition of human Nav1.1 expressed in HEK293 cells by IonWorks Quattro selectivity assay; type: cell-based
[13] = target: T2, Sodium channel protein type 2 subunit alpha; test: Inhibition of human Nav1.2 expressed in HEK293 cells by IonWorks Quattro selectivity assay; type: cell-based
[14] = target: Sodium channel protein type 5 subunit alpha (Homo sapiens, UniProt Q14524); test: Inhibition of human Nav1.5 expressed in HEK293 cells by IonWorks Quattro selectivity assay; type: cell-based
[15] = Intrinsic clearance in rat liver microsomes; type: ADME; conditions: read-out: CLH
[16] = Intrinsic clearance in human liver microsomes; type: ADME; conditions: read-out: CLH
[17] = Inhibition of Voltage gated sodium channel-mediated TTX-r current in rat DRG neurons by manual patch clamp electrophysiology; conditions: DRG neuron
[18] = Inhibition of Voltage gated sodium channel-mediated TTX-R current in human DRG neurons by manual patch clamp electrophysiology; conditions: DRG neuron
Rattus norvegicus [19] = test: Antallodynic effect in Sprague-Dawley rat spinal nerve injury-induced neuropathic pain model at 10 or 30 mg/kg; type: functional, organism-based
[20] = target: Voltage-gated inwardly rectifying potassium channel KCNH2 (Homo sapiens, UniProt Q12809)
Chain of Voltage-gated inwardly rectifying potassium channel KCNH2 (Q12809 whole entry): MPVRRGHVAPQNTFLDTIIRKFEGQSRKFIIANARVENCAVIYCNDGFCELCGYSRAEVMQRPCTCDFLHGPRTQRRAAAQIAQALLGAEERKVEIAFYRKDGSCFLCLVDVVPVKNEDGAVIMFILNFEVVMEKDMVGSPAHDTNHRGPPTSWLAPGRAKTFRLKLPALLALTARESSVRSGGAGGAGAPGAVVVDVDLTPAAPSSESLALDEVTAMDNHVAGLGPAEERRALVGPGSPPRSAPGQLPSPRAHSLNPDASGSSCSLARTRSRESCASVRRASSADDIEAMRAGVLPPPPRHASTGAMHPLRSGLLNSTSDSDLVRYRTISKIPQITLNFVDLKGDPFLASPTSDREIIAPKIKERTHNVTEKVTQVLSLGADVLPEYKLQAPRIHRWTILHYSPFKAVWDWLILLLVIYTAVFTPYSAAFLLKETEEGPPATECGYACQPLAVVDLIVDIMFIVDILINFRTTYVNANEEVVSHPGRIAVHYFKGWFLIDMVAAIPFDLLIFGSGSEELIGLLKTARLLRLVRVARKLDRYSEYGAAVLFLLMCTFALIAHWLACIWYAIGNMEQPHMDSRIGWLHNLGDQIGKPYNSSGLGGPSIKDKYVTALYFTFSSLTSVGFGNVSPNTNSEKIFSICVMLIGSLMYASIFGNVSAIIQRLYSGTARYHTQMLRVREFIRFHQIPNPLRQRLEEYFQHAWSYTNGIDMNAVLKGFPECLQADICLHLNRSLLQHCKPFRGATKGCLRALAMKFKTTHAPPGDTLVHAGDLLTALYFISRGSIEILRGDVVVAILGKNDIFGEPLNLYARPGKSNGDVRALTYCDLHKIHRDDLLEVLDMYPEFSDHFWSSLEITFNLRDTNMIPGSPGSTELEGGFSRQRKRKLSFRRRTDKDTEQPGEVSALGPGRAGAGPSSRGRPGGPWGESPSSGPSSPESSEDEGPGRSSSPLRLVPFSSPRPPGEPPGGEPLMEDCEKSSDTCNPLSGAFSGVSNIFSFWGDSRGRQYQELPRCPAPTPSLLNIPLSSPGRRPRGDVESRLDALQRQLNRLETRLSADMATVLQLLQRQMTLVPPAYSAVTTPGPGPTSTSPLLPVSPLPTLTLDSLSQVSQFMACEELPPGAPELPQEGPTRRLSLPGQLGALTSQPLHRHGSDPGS

[21] = target: T3, Sodium channel protein type 9 subunit alpha (Homo sapiens, UniProt Q15858); test: Inhibition of human Nav1.7 expressed in HEK293 cells by IonWorks Quattro assay
T3 sequence (Q15858 whole entry): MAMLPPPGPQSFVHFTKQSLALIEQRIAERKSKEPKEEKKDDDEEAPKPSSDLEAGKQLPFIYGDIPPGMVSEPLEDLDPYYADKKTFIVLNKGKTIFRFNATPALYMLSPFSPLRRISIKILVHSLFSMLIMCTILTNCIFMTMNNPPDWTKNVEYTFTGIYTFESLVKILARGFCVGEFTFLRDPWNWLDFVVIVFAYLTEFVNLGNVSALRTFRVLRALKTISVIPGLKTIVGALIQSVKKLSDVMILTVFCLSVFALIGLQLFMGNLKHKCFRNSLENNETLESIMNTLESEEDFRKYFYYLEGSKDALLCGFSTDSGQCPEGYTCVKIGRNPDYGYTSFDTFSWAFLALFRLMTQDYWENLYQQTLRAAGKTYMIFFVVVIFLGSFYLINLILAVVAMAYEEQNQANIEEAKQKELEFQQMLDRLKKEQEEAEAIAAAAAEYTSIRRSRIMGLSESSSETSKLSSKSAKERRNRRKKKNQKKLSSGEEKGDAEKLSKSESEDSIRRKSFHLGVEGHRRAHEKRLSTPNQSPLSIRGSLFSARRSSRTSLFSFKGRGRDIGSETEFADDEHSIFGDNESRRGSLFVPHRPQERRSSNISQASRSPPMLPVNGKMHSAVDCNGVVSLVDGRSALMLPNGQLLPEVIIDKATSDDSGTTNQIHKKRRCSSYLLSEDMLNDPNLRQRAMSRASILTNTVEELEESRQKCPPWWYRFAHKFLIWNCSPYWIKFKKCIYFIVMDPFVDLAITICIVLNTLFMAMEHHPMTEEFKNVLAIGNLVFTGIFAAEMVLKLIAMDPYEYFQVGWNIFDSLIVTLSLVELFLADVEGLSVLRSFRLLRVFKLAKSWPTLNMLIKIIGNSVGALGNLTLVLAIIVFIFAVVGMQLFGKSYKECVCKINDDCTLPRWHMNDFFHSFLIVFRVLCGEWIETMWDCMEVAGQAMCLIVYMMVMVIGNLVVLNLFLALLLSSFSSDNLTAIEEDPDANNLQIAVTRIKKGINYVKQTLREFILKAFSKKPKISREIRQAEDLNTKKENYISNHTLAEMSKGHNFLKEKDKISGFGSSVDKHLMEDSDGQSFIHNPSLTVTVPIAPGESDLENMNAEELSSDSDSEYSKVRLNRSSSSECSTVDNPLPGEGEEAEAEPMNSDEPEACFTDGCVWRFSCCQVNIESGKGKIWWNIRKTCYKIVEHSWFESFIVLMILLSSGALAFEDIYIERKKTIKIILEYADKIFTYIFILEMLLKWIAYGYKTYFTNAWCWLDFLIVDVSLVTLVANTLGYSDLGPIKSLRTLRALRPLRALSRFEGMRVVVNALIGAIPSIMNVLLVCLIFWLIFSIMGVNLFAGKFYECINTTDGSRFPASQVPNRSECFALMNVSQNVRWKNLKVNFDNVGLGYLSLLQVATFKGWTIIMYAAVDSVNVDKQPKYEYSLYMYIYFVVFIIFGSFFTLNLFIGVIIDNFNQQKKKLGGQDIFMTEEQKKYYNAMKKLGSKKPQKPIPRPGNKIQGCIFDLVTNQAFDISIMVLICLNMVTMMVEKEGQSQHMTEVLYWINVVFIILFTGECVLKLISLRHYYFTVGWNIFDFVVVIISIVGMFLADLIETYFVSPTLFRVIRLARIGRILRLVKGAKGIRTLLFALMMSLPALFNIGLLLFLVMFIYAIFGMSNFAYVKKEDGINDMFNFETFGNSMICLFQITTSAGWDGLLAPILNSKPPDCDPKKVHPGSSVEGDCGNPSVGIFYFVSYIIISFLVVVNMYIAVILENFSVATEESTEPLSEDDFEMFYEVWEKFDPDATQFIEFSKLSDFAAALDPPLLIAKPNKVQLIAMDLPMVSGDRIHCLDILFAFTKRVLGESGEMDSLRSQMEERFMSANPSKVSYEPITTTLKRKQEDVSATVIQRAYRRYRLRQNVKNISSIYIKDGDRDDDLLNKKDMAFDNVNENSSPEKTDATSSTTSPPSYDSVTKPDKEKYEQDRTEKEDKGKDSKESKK

Rattus norvegicus [22] = test: Antallodynic effect in Sprague-Dawley rat tibial nerve transection-induced mechanical allodynia model assessed as 50% shift in paw withdrawal threshold in ipsilateral paw at 10 mg/kg, single dose after 1.5 hrs (reference value: 1.7 +/- 0.2 g); type: functional
Method in brief: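 Rat tibial nerve transection neuropathic pain model; mechanical allodynia read as 50% paw withdrawal threshold (g) of the ipsilateral hindpaw. The threshold is taken at baseline and again 1.5 h after a single dose. Data are given as mean ± SEM, with significance set at P < 0.05.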

[23] = Half life in rat at 3 mg/kg, po; type: ADME, organism-based; conditions: in vivo
[24] = Tmax in rat at 3 mg/kg, po; type: ADME, organism-based; conditions: in vivo
[25] = Plasma clearance in rat at 3 mg/kg, po; type: ADME, organism-based
[26] = Half life in rat at 1 mg/kg, iv; type: ADME, organism-based; conditions: in vivo
[27] = Tmax in rat at 2 mg/kg, po; type: ADME, organism-based; conditions: in vivo
[28] = Plasma clearance in rat at 1 mg/kg, iv; type: ADME, organism-based
[29] = Plasma clearance in rat at 2 mg/kg, po; type: ADME, organism-based
[30] = Volume of distribution in rat at 1 mg/kg, iv; type: ADME, organism-based; conditions: in vivo
[31] = Oral bioavailability in rat at 2 mg/kg; type: ADME, organism-based; conditions: in vivo
Rattus norvegicus [32] = test: Antallodynic effect in Sprague-Dawley rat tibial nerve transection-induced mechanical allodynia model assessed as 50% shift in paw withdrawal threshold in ipsilateral paw at 40 mg/kg, single dose after 1.5 hrs (reference value: 1.7 +/- 0.3 g); type: functional
Method in brief: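 Tibial nerve transection neuropathic pain model in rat; single dose of 40 mg/kg; 50% paw withdrawal threshold of ipsilateral hindpaw measured 1.5 h post-dose against pre-dose baseline; pregabalin 10 mg/kg as comparator; mean ± SEM, P < 0.05 significance.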

[33] = Unbound plasma concentration in Sprague-Dawley rat at 40 mg/kg single dose; type: ADME, organism-based
Rattus norvegicus [34] = test: Toxicity in Sprague-Dawley rat assessed as effect on vertical or horizontal movement at 250 mg/kg, po single dose; type: organism-based; conditions: in vivo
Method in brief: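 Rats given a single oral dose of 250 mg/kg; horizontal and vertical locomotor movements compared with vehicle-treated controls.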

[35] = Half life in dog at 0.1 mg/kg, iv; type: ADME, organism-based, Canis lupus familiaris; conditions: in vivo
[36] = Tmax in dog at 0.25 mg/kg, po; type: ADME, organism-based, Canis lupus familiaris; conditions: in vivo
[37] = Plasma clearance in dog at 0.1 mg/kg, iv; type: ADME, organism-based, Canis lupus familiaris
[38] = Plasma clearance in dog at 0.25 mg/kg, po; type: ADME, organism-based, Canis lupus familiaris
[39] = Volume of distribution in dog at 0.1 mg/kg, iv; type: ADME, organism-based, Canis lupus familiaris; conditions: in vivo
[40] = Oral bioavailability in dog at 0.25 mg/kg; type: ADME, organism-based, Canis lupus familiaris; conditions: in vivo
[41] = target: T2, Sodium channel protein type 2 subunit alpha; test: Inhibition of human Nav1.2 expressed in SHSY5Y cells by IonWorks Quattro selectivity assay; type: cell-based, SH-SY5Y
[42] = target: Sodium channel protein type 3 subunit alpha (Homo sapiens, UniProt Q9NY46); test: Inhibition of human Nav1.3 expressed in SHSY5Y cells by IonWorks Quattro selectivity assay; type: cell-based, SH-SY5Y
[43] = target: T3, Sodium channel protein type 9 subunit alpha; test: Inhibition of human Nav1.7 expressed in SHSY5Y cells by FRET assay; type: cell-based, SH-SY5Y

Cn1nccc1C(=O)Nc1ccc(-c2cc(Cl)cc(Cl)c2Cl)c(N)n1
IC50 [1]: 0.75 µM | solubility [2]: < 0.1 µg/mL

CNC(=O)c1ccc(-c2ccc(Cl)cc2)c(N)n1
IC50 [1]: > 32 µM

Cc1nocc1C(=O)Nc1ccc(-c2cc(Cl)cc(Cl)c2Cl)c(N)n1
solubility [2]: < 0.1 µg/mL

CNC(=O)c1ccc(-c2cc(Cl)cc(Cl)c2Cl)c(N)n1
IC50 [1]: 2.6 µM | IC50 [3]: 14 µM | half-life [4]: 4 h | half-life [5]: 4.6 h | Tmax [6]: 1 h | clearance [7]: 11.7 mL/min/kg | CL/F [8]: 13.3 mL/min/kg | Vd [9]: 3 L/kg | bioavailability [10]: 91% | IC50 [11]: 0.19 µM | IC50 [12]: 13 µM | IC50 [13]: 12.8 µM | IC50 [14]: 9 µM | microsomal CLint [15]: < 9 µL/min/mg | microsomal CLint [16]: 7.1 µL/min/mg | IC50 [17]: 0.44 µM | IC50 [18]: 0.31 µM | Activity (Rattus norvegicus [19]): Active | IC50 [20]: 30 µM | IC50 [21]: 19 µM

CC(C)C[C@H](CN)CC(=O)O [PREGABALIN]
Activity (Rattus norvegicus [22]): 5.8 g

COc1ccc(Cl)c(-c2ccc(NC(=O)c3conc3C)nc2N)c1
IC50 [1]: 0.5 µM

Cn1nccc1C(=O)Nc1ccc(-c2ccccc2OC(F)(F)F)c(N)n1
IC50 [1]: 2.4 µM

CC(=O)Nc1ccc(-c2cc(Cl)cc(Cl)c2Cl)c(N)n1
IC50 [1]: 0.16 µM | IC50 [3]: 3.5 µM | half-life [23]: 4.1 h | Tmax [24]: 0.75 h | CL/F [25]: 204 mL/min/kg | microsomal CLint [15]: 29 µL/min/mg | microsomal CLint [16]: 41 µL/min/mg

COc1ccc(Cl)c(-c2ccc(NC(=O)c3ccnn3C)nc2N)c1 [PF-04531083]
IC50 [1]: 0.7 µM | half-life [26]: 3.9 h | Tmax [27]: 1.3 h | clearance [28]: 6.7 mL/min/kg | CL/F [29]: 11.4 mL/min/kg | Vd [30]: 2.25 L/kg | bioavailability [31]: 59% | IC50 [11]: 0.19 µM | IC50 [12]: 37 µM | IC50 [14]: 37 µM | IC50 [17]: 0.54 µM | IC50 [18]: 0.2 µM | Activity (Rattus norvegicus [32]): 7.3 g | fraction unbound [33]: 0.2 | Activity (Rattus norvegicus [34]): Non-toxic | IC50 [21]: 36 µM

Cn1nccc1C(=O)Nc1ccc(-c2cc(Cl)ccc2Cl)c(N)n1
IC50 [1]: 0.92 µM

CNC(=O)c1ccc(-c2ccccc2Cl)c(N)n1
IC50 [1]: > 32 µM

CNC(=O)c1ccc(-c2cc(Cl)ccc2Cl)c(N)n1
IC50 [1]: 12 µM

CNC(=O)c1ccc(-c2cc(Cl)cc(Cl)c2)c(N)n1
IC50 [1]: > 32 µM

Cc1nocc1C(=O)Nc1ccc(-c2ccccc2OC(F)(F)F)c(N)n1
IC50 [1]: 0.53 µM | half-life [35]: 9.7 h | Tmax [36]: 3.5 h | clearance [37]: 6.2 mL/min/kg | CL/F [38]: 10 mL/min/kg | Vd [39]: 5.3 L/kg | bioavailability [40]: 63% | IC50 [11]: 0.26 µM | IC50 [41]: 10 µM | IC50 [42]: 10 µM | IC50 [43]: 10 µM | IC50 [17]: 0.33 µM | Activity (Rattus norvegicus [32]): Active | IC50 [20]: > 30 µM

Nc1nnc(-c2cccc(Cl)c2Cl)c(N)n1 [LAMOTRIGINE]
IC50 [1]: 98 µM | IC50 [3]: 17 µM

COc1ccc(Cl)c(-c2ccc(NC(=O)C(C)C)nc2N)c1
IC50 [1]: 4 µM

CNC(=O)c1cnc(N)c(-c2cc(Cl)cc(Cl)c2Cl)c1
IC50 [1]: 24 µM | IC50 [3]: 6.9 µM

CNC(=O)c1ccc(-c2cccc(Cl)c2)c(N)n1
IC50 [1]: > 32 µM

Cn1nccc1C(=O)Nc1ccc(-c2ccccc2Cl)c(N)n1
IC50 [1]: 4.9 µM

COc1ccc(Cl)cc1-c1ccc(NC(=O)c2ccnn2C)nc1N
IC50 [1]: 7.4 µM

Cn1nccc1C(=O)Nc1ccc(-c2ccc(F)cc2Cl)c(N)n1
IC50 [1]: > 31 µM
